The values below come from PMC7218920 (Science translational medicine, 2019).

One experiment has as its system soluble GC. The experiment can be described thus: HEK-293 cells expressing cGMP-sensor alone. Type of experiment: cell-based, human. The gist of the method: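 HEK-293 cells carrying the GloSensor cGMP luciferase reporter (pGS-40F), either transiently transfected or as a stable control line, with no NPR1. Luminescence from GloSensor reagent was read in real time after media, SNP (333 μM; a soluble GC activator) or hNPPA, hNPPB or NPPC (10 nM each). The stable line also received SNP and peptide concentration series. Transient time courses were run in triplicate.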

For another experiment, the target named is T1, hNPR1 (Homo sapiens, UniProt P16066).
T1 sequence (P16066 33-1061): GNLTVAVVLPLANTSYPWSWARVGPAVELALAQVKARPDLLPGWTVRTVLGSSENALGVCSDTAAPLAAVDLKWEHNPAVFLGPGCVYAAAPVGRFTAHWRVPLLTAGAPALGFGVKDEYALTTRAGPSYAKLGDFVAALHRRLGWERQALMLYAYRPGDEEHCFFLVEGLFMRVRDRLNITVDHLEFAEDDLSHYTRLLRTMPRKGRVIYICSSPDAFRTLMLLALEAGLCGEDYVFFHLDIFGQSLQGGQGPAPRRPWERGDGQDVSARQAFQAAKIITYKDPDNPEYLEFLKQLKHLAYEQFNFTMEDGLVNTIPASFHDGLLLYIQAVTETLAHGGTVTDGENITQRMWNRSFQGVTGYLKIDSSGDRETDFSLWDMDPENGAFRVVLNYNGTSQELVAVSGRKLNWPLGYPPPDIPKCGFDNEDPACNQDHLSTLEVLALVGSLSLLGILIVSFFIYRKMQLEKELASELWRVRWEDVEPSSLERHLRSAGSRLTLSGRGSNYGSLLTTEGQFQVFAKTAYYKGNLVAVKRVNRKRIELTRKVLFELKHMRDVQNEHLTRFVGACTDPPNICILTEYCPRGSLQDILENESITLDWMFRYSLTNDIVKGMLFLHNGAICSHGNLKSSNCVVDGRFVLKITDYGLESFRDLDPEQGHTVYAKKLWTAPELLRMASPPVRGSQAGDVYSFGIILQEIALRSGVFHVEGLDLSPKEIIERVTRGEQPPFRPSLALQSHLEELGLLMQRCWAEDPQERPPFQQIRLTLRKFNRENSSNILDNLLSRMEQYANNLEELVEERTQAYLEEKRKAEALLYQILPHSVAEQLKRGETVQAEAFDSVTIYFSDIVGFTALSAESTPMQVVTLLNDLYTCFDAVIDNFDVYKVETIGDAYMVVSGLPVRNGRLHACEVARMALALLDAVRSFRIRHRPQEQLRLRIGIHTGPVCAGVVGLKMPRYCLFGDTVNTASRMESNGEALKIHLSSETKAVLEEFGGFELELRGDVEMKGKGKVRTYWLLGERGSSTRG
The experiment can be described thus: HEK-hNPR1-cGMP-sensor cells, qHTS cell-based assay. As to conditions: stable cell-line. The gist of the method: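 A stable HEK-293 line expressing hNPR1 plus the GloSensor cGMP reporter (pGS-40F) was stimulated with hNPPA, hNPPB or NPPC for time courses (10 nM each) and concentration-response. For qHTS, luminescence was read before and 30 min after agonist addition. Compounds were screened at six log concentrations and confirmed at 8 concentrations. Counter-screens covered luciferase interference, cytotoxicity and SNP-stimulated cGMP-sensor-only cells.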
(qHTS replaces the single test concentration by a dilution series.)

“hNPPB: human natriuretic polypeptide b, NPR1 agonist”: the “response of stable cGMP-reporter cells” value with soluble GC (stable cGMP-sensor control cell-line) is listed as “lacked responses”. Besides, in the experiment with soluble GC (transient cGMP-sensor, SNP 333 μM, peptides 10 nM), the “luciferase activity / cGMP in cGMP reporter cells” value is “did not increase cGMP”. In addition, the “response of hNPR1-cGMP-reporter cells” value with hNPR1 is “with appropriate potencies”.
